The source made the active and inactive calls. The calls are words filed in the database; no cut-off is given here.
Columns and labels:
[1] = system: Rattus norvegicus; assay: Antisecretory activity in 5-hrs pyloric ligated rat assessed as pH of gastric contents at 100 mg/kg, po administered 2 hrs prior to pyloric ligation measured after 1 hr (reference value: 1.1 no-unit); assay type: functional, Stomach
[2] = system: Rattus norvegicus; assay: Antisecretory activity in po dosed 5-hrs pyloric ligated rat assessed as decrease in total acidity of gastric secretions administered 2 hrs prior to pyloric ligation; assay type: functional, organism-based; settings: Stomach
How it was run: (§1)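 Rats given a single po dose (12.5–100 mg/kg) 2 h before a 5-h pyloric ligation. Gastric secretion was assayed for pH, volume (mL/100 g) and total acid output ([…]), with % inhibition relative to controls. Groups had 5–15 rats, with 39 controls. Values are means ± SE from several experiments, and significance versus control was taken at p < 0.05 or 0.01.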

[3] = system: Rattus norvegicus; assay: Antisecretory activity in 5-hrs pyloric ligated rat assessed as pH of gastric contents at 25 mg/kg, po administered 2 hrs prior to pyloric ligation measured after 1 hr (reference value: 1.07 +/- 0.01 no-unit); assay type: functional, Stomach; how it was run: as §1
[4] = system: Canis familiaris; assay: Antisecretory activity in histamine-stimulated dog assessed as volume of gastric secretion at 25 mg/kg, po administered 18 and 2 hrs prior to histamine challenge measured per 15 mins (reference value: 14.7 ml); assay type: functional, Canis lupus familiaris, Stomach
[5] = system: Rattus norvegicus; assay: Antisecretory activity in 5-hrs pyloric ligated rat assessed as inhibition of total acid output at 50 mg/kg, po administered 2 hrs prior to pyloric ligation (reference value: 0%); assay type: functional; how it was run: as §1
[6] = system: Rattus norvegicus; assay: Antisecretory activity in 5-hrs pyloric ligated rat assessed as volume of gastric secretion at 25 mg/kg, po administered 2 hrs prior to pyloric ligation measured per 100 gm of tissue (reference value: 4.05 +/- 0.21 ml); assay type: functional, Stomach; how it was run: as §1
[7] = system: Rattus norvegicus; assay: Antisecretory activity in 5-hrs pyloric ligated rat assessed as volume of gastric secretion at 50 mg/kg, po administered 2 hrs prior to pyloric ligation measured per 100 gm of tissue (reference value: 4.05 +/- 0.21 ml); assay type: functional, Stomach; how it was run: as §1
[8] = system: Canis familiaris; assay: Antisecretory activity in histamine-stimulated dog assessed as inhibition of total acid output at 6.2 mg/kg, po administered 18 and 2 hrs prior to histamine challenge (reference value: 0%); assay type: functional; settings: Canis lupus familiaris
[9] = system: Canis familiaris; assay: Antisecretory activity in histamine-stimulated dog assessed as pH of gastric contents at 6.2 mg/kg, po administered 18 and 2 hrs prior to histamine challenge (reference value: 1 no-unit); assay type: functional, Canis lupus familiaris, Stomach
[10] = system: Rattus norvegicus; assay: Antisecretory activity in 5-hrs pyloric ligated rat assessed as volume of gastric secretion at 100 mg/kg, po administered 2 hrs prior to pyloric ligation measured per 100 gm of tissue (reference value: 4.05 +/- 0.21 ml); assay type: functional, Stomach; how it was run: as §1
[11] = species: Mus musculus; assay: Anticholinergic activity in mouse assessed as induction of mydriasis; assay type: functional, organism-based
[12] = system: Rattus norvegicus; assay: Antisecretory activity in 5-hrs pyloric ligated rat assessed as volume of gastric secretion at 12.5 mg/kg, po administered 2 hrs prior to pyloric ligation measured per 100 gm of tissue (reference value: 4.05 +/- 0.21 ml); assay type: functional, Stomach; how it was run: as §1
[13] = system: Rattus norvegicus; assay: Antisecretory activity in po dosed 5-hrs pyloric ligated rat assessed as increase in pH of gastric secretions administered 2 hrs prior to pyloric ligation measured after 1 hr; assay type: functional, organism-based; settings: Stomach; how it was run: as §1
[14] = system: Heart; assay: Anticholinergic activity in guinea pig auricle assessed as carbamylcholine-induced depression of heart rate after 5 mins; assay type: functional, tissue-based; settings: Cavia porcellus
How it was run: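 Isolated guinea pig auricles in Krebs-Henseleit solution at 35 °C. Compound dissolved in Me2SO-H2O, added to the bath, and left on the tissue for 5 min. Read-out was the dose-related carbamylcholine-induced fall in spontaneous heart rate.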

[15] = system: Canis familiaris; assay: Antisecretory activity in histamine-stimulated dog assessed as volume of gastric secretion at 3.1 mg/kg, po administered 18 and 2 hrs prior to histamine challenge measured per 15 mins (reference value: 14.7 ml); assay type: functional, Canis lupus familiaris, Stomach
[16] = system: Canis familiaris; assay: Antisecretory activity in histamine-stimulated dog assessed as inhibition of total acid output at 1.6 mg/kg, po administered 18 and 2 hrs prior to histamine challenge (reference value: 0%); assay type: functional; settings: Canis lupus familiaris
[17] = system: Rattus norvegicus; assay: Antisecretory activity in 5-hrs pyloric ligated rat assessed as inhibition of total acid output at 100 mg/kg, po administered 2 hrs prior to pyloric ligation (reference value: 0%); assay type: functional; how it was run: as §1
[18] = system: Canis familiaris; assay: Antisecretory activity in histamine-stimulated dog assessed as volume of gastric secretion at 12.5 mg/kg, po administered 18 and 2 hrs prior to histamine challenge measured per 15 mins (reference value: 14.7 ml); assay type: functional, Canis lupus familiaris, Stomach
[19] = system: Rattus norvegicus; assay: Antisecretory activity in 5-hrs pyloric ligated rat assessed as inhibition of total acid output at 12.5 mg/kg, po administered 2 hrs prior to pyloric ligation (reference value: 0%); assay type: functional; how it was run: as §1
[20] = system: Canis familiaris; assay: Antisecretory activity in histamine-stimulated dog assessed as inhibition of total acid output at 3.1 mg/kg, po administered 18 and 2 hrs prior to histamine challenge (reference value: 0%); assay type: functional; settings: Canis lupus familiaris
[21] = system: Canis familiaris; assay: Antisecretory activity in histamine-stimulated dog assessed as volume of gastric secretion at 6.2 mg/kg, po administered 18 and 2 hrs prior to histamine challenge measured per 15 mins (reference value: 14.7 ml); assay type: functional, Canis lupus familiaris, Stomach
[22] = system: Canis familiaris; assay: Antisecretory activity in po dosed histamine-stimulated dog assessed as decrease in total acidity of gastric secretions administered 18 and 2 hrs prior to histamine challenge; assay type: functional, organism-based; settings: Canis lupus familiaris; Stomach
[23] = system: Canis familiaris; assay: Antisecretory activity in histamine-stimulated dog assessed as volume of gastric secretion at 1.6 mg/kg, po administered 18 and 2 hrs prior to histamine challenge measured per 15 mins (reference value: 14.7 ml); assay type: functional, Canis lupus familiaris, Stomach
[24] = system: Canis familiaris; assay: Antisecretory activity in histamine-stimulated dog assessed as pH of gastric contents at 1.6 mg/kg, po administered 18 and 2 hrs prior to histamine challenge (reference value: 1 no-unit); assay type: functional, Canis lupus familiaris, Stomach
[25] = system: Rattus norvegicus; assay: Antisecretory activity in po dosed 5-hrs pyloric ligated rat assessed as decrease in volume of gastric secretions administered 2 hrs prior to pyloric ligation; assay type: functional, organism-based; settings: Stomach; how it was run: as §1
[26] = system: Canis familiaris; assay: Antisecretory activity in histamine-stimulated dog assessed as pH of gastric contents at 3.1 mg/kg, po administered 18 and 2 hrs prior to histamine challenge (reference value: 1 no-unit); assay type: functional, Canis lupus familiaris, Stomach
[27] = system: Canis familiaris; assay: Antisecretory activity in po dosed histamine-stimulated dog assessed as decrease in volume of gastric secretions administered 18 and 2 hrs prior to histamine challenge; assay type: functional, organism-based; settings: Canis lupus familiaris; Stomach
[28] = system: Canis familiaris; assay: Antisecretory activity in po dosed histamine-stimulated dog assessed as increase in pH of gastric secretions administered 18 and 2 hrs prior to histamine challenge; assay type: functional, organism-based; settings: Canis lupus familiaris; Stomach
[29] = system: Canis familiaris; assay: Antisecretory activity in histamine-stimulated dog assessed as inhibition of total acid output at 12.5 mg/kg, po administered 18 and 2 hrs prior to histamine challenge (reference value: 0%); assay type: functional; settings: Canis lupus familiaris
[30] = system: Trachea; assay: Anticholinergic activity in guinea pig trachea assessed as carbamylcholine-induced constriction at 10 uM; assay type: functional, tissue-based; settings: Cavia porcellus
How it was run: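 Guinea pig trachea set up in the same bath system as the auricle preparation. Compound in Me2SO-H2O was added to the bath at 10^-5 M. Read-out was the dose-related response to carbamylcholine.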

[31] = system: Rattus norvegicus; assay: Antisecretory activity in 5-hrs pyloric ligated rat assessed as pH of gastric contents at 12.5 mg/kg, po administered 2 hrs prior to pyloric ligation measured after 1 hr (reference value: 1.07 +/- 0.01 no-unit); assay type: functional, Stomach; how it was run: as §1
[32] = system: Rattus norvegicus; assay: Antisecretory activity in 5-hrs pyloric ligated rat assessed as pH of gastric contents at 100 mg/kg, po administered 2 hrs prior to pyloric ligation measured after 1 hr (reference value: 1.07 to 1.1 no-unit); assay type: functional, Stomach
[33] = system: Rattus norvegicus; assay: Antisecretory activity in 5-hrs pyloric ligated rat assessed as pH of gastric contents at 50 mg/kg, po administered 2 hrs prior to pyloric ligation measured after 1 hr (reference value: 1.07 +/- 0.01 no-unit); assay type: functional, Stomach; how it was run: as §1
[34] = system: Canis familiaris; assay: Antisecretory activity in histamine-stimulated dog assessed as inhibition of total acid output at 25 mg/kg, po administered 18 and 2 hrs prior to histamine challenge (reference value: 0%); assay type: functional; settings: Canis lupus familiaris
[35] = system: Canis familiaris; assay: Antisecretory activity in histamine-stimulated dog assessed as pH of gastric contents at 25 mg/kg, po administered 18 and 2 hrs prior to histamine challenge (reference value: 1 no-unit); assay type: functional, Canis lupus familiaris, Stomach
[36] = system: Rattus norvegicus; assay: Antisecretory activity in 5-hrs pyloric ligated rat assessed as inhibition of total acid output at 25 mg/kg, po administered 2 hrs prior to pyloric ligation (reference value: 0%); assay type: functional; how it was run: as §1
[37] = target: Histamine H2 receptor (Cavia porcellus) (UniProt P47747); assay: Inhibition of histamine H2 receptor in guinea pig atria assessed as inhibition of histamine response
[38] = system: Canis familiaris; assay: Antisecretory activity in histamine-stimulated dog assessed as pH of gastric contents at 12.5 mg/kg, po administered 18 and 2 hrs prior to histamine challenge (reference value: 1 no-unit); assay type: functional, Canis lupus familiaris, Stomach

Sequence of Histamine H2 receptor (Cavia porcellus) (P47747 whole entry): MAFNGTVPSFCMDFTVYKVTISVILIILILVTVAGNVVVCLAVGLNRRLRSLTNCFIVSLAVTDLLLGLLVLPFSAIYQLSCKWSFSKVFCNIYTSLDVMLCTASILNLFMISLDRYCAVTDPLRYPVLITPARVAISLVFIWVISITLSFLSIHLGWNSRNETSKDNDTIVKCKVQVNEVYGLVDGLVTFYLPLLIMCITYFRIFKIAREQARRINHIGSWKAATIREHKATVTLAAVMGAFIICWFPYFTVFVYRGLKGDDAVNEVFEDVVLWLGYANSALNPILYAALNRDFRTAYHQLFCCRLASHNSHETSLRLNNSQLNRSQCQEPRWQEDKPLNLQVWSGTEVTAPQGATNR

Cc1c2c(c(C)n1CC1CC1)C(C)(C(N)=O)CC2(C)C (stereo unspecified)
pH [1]: 5.1

Cc1c2c(c(C)n1-c1ccc(Cl)cc1)C(C)(C(N)=O)CC2(C)C (stereo unspecified)
pH [1]: 1.2

CCn1c(C)c2c(c1C)C(C)(C(N)=O)CC2(C)C (stereo unspecified)
pH [1]: 4.8

CCCCn1c(C)c2c(c1C)C(C)(C(N)=O)CC2(C)C (stereo unspecified)
pH [1]: 2.5

Cc1cccc(-n2c(C)c3c(c2C)C(C)(C(N)=O)CC3(C)C)c1 (stereo unspecified)
pH [1]: 1.2

Cc1c2c(c(C)n1-c1ccccc1Cl)C(C)(C(N)=O)CC2(C)C (stereo unspecified)
pH [1]: 1.1

Cc1c2c(c(C)n1C1CC1)C(C)(C(N)=O)CC2(C)C (stereo unspecified)
pH [1]: 3.7

Cc1ccccc1-n1c(C)c2c(c1C)C(C)(C(N)=O)CC2(C)C (stereo unspecified)
pH [1]: 1

CN/C(=N\CCSCc1nc[nH]c1C)NC#N [CIMETIDINE]
pH [1]: 2.1

CCCn1c(C)c2c(c1C)C(C)(C(N)=O)CC2(C)C (stereo unspecified)
pH [1]: 5.3

Cc1[nH]c(C)c2c1C(C)(C)CC2(C)C(N)=O (stereo unspecified)
pH [1]: 1.4

Cc1c2c(c(C)n1Cc1ccccc1)C(C)(C(N)=O)CC2(C)C (stereo unspecified)
pH [1]: 1

Cc1c2c(c(C)n1-c1cccc(Cl)c1)C(C)(C(N)=O)CC2(C)C (stereo unspecified)
pH [1]: 1.1

Cc1ccc(-n2c(C)c3c(c2C)C(C)(C(N)=O)CC3(C)C)cc1 (stereo unspecified)
pH [1]: 1.1

Cc1c2c(c(C)n1C)C(C)(C(N)=O)CC2(C)C (stereo unspecified)
pH [1]: 4.2

Cc1c2c(c(C)n1-c1ccc(F)cc1)C(C)(C(N)=O)CC2(C)C (stereo unspecified)
pH [1]: 1.4

Cc1c2c(c(C)n1C1CCCC1)C(C)(C(N)=O)CC2(C)C (stereo unspecified)
pH [1]: 1.3

Cc1c2c(c(C)n1-c1ccccc1)C(C)(C(N)=O)CC2(C)C (stereo unspecified)
inhibition [2]: Dose-dependent effect
pH [3]: 1.83
Activity [4]: 2.4 mL
inhibition in vivo at 50 mg/kg [5]: 75%
Activity [6]: 2.16 mL
Activity [7]: 1.66 mL
inhibition in vivo at 6.2 mg/kg [8]: 95%
pH [9]: 3.9
Activity [10]: 1.19 mL
Activity [11]: inactive
Activity [12]: 2.66 mL
Activity [13]: Dose-dependent effect
Activity [14]: inactive
Activity [15]: 3.8 mL
inhibition in vivo at 1.6 mg/kg [16]: 49%
inhibition in vivo at 100 mg/kg [17]: 100%
Activity [18]: 4.8 mL
inhibition in vivo at 12.5 mg/kg [19]: 41%
inhibition in vivo at 3.1 mg/kg [20]: 84%
Activity [21]: 2 mL
inhibition [22]: Dose-dependent effect
Activity [23]: 11.9 mL
pH [24]: 1.2
inhibition [25]: Dose-dependent effect
pH [26]: 1.8
inhibition [27]: Dose-dependent effect
Activity [28]: Dose-dependent effect
inhibition in vivo at 12.5 mg/kg [29]: 88%
Activity [30]: inactive
pH [31]: 1.34
pH [32]: 6.2
pH [33]: 3.28
inhibition in vivo at 25 mg/kg [34]: 93%
pH [35]: 6.7
inhibition in vivo at 25 mg/kg [36]: 52%
inhibition [37]: Active
pH [38]: 4.7

Cc1c2c(c(C)n1C1CCC1)C(C)(C(N)=O)CC2(C)C (stereo unspecified)
pH [1]: 2.2

Cc1c2c(c(C)n1C(C)C)C(C)(C(N)=O)CC2(C)C (stereo unspecified)
pH [1]: 1.8

— ChEMBL document CHEMBL3244175, “Experimental antiulcer drugs. 2. 2-Substituted 2,4,5,6-tetrahydro-1,3,4,6,6-pentamethylcyclopenta[c]pyrrole-4-carboxamides” (1977)
